Experimental data of several laboratories.
Each line is one published result; the experiments were not run side by side.
Observed: metabolic stability
Species: human

SMILES | test system | setting | quantity | result
CNS(=O)(=O)c1ccc(Nc2ncc3cc(Cl)c(=O)n(C4CCCC4)c3n2)c(C)c1 | liver microsomes | 1 µM | scaled CLint | 100 mL/min/kg
CCCN(CCC)CCCOc1ccc2c(=O)c3c([nH]c2c1)CCCC3 | liver microsomes | 1 µM, pH 7.4 | microsomal CLint | 37.1 µL/min/mg
COc1cc(-c2cc(C(C)=O)n3ccccc23)c(OC)cc1Cn1ccnc1 | liver microsomes | pH 7.4 | scaled CLint | 15.6 mL/min/kg
CCOCC(=O)N1CCC[C@H](C(=O)NCc2nc(-c3ccc(C)nc3)cs2)C1 | liver microsomes | 0.5 µM | scaled CLint | 11 mL/min/kg
CNS(=O)(=O)c1ccc(Nc2ncc(C(F)(F)F)c(N3CCC(C)(O)CC3)n2)c(C)c1 | liver microsomes | 1 µM | scaled CLint | 48 mL/min/kg
O=c1c2ccc(OCc3cccc(OC(F)(F)F)c3)cc2[nH]c2ccc(Cl)c(F)c12 | liver microsomes | 1 µM, pH 7.4 | microsomal CLint | 1.24 µL/min/mg
Cc1cc(S(=O)(=O)N[C@H]2CC[C@H](CN3CCN(c4cccc(NC5CCC(=O)NC5=O)c4)CC3)CC2)ccc1Nc1ncc(C(F)(F)F)c(N2CCC[C@](C)(O)C2)n1 (stereo partly drawn) | liver microsomes | 1 µM | scaled CLint | < 14 mL/min/kg
C[C@H]1[C@@H](C(=O)NCc2nc(-c3ccc(C#N)cc3)cs2)CCCN1C(=O)[C@H]1CCO1 | liver microsomes | 0.5 µM | microsomal CLint | 131 µL/min/mg
Cc1cc(S(=O)(=O)NC2CCC(CC3CCN(c4ccc(C5CCC(=O)NC5=O)cc4)CC3)CC2)ccc1Nc1ncc(C(F)(F)F)c(N2CCC[C@](C)(O)C2)n1 (stereo partly drawn) | liver microsomes | 1 µM | scaled CLint | 17 mL/min/kg
C[C@H](O)c1cnc(NS(=O)(=O)c2ccc(Cl)c(Cl)c2)nc1 | hepatocytes | 1 µM | hepatocyte CLint | < 3 µL/min/10⁶ cells
COCC(=O)N1CCC[C@H](C(=O)NCc2nc(-c3ccc(C#N)cc3)cs2)C1 | liver microsomes | 0.5 µM | scaled CLint | 12 mL/min/kg
CNS(=O)(=O)c1ccc(Nc2ncc(C(F)(F)F)c([C@H]3CC[C@@](C)(O)CC3)n2)c(C)c1 | liver microsomes | 1 µM | scaled CLint | < 14 mL/min/kg
CCCN(CCC)CCNc1ccc2c(=O)c3c([nH]c2c1)CCCC3 | liver microsomes | 1 µM, pH 7.4 | microsomal CLint | 21.4 µL/min/mg
CCOCC(=O)N1C2CCC(C(=O)NCc3nc(-c4ccc(C#N)cc4)cs3)C1CC2 (stereo not drawn) | liver microsomes | 0.5 µM | microsomal CLint | 42 µL/min/mg
Cc1cc(S(=O)(=O)N[C@]2(C)C[C@H](N3CCN(CC4CCN(c5ccc6c(c5F)n(C)c(=O)n6C5CCC(=O)NC5=O)CC4)CC3)C2)ccc1Nc1ncc(C(F)(F)F)c(N2CCC[C@](C)(O)C2)n1 (stereo partly drawn) | liver microsomes | 1 µM | scaled CLint | 251 mL/min/kg
CCN(CC)CCOc1ccc2c(=O)c3c([nH]c2c1)CCCC3 | liver microsomes | 1 µM, pH 7.4 | microsomal CLint | 6.65 µL/min/mg
O=C(NCc1nc(-c2ccc(C(F)(F)F)cc2)cs1)[C@H]1CCCN(C(=O)CO[C@H]2CCCNC2)C1 | liver microsomes | 0.5 µM | microsomal CLint | 13 µL/min/mg
Cc1cc(S(=O)(=O)N[C@H]2C[C@H](CN3CCN(c4ccc(C5CCC(=O)NC5=O)c(Cl)c4)CC3)C2)ccc1Nc1ncc(C(F)(F)F)c(N2CCC[C@](C)(O)C2)n1 (stereo partly drawn) | liver microsomes | 1 µM | scaled CLint | 21 mL/min/kg
COCC(=O)N1CCC[C@H](C(=O)NCc2nc(-c3ccc(F)cc3)cs2)C1 | liver microsomes | 0.5 µM | microsomal CLint | 14 µL/min/mg
O=c1c2ccc(Oc3ccc(OC(F)(F)F)cc3)cc2[nH]c2cc(Cl)c(F)cc12 | liver microsomes | 1 µM, pH 7.4 | microsomal CLint | 5.07 µL/min/mg
Cc1cc(S(=O)(=O)N[C@H]2CC[C@H](CN3CCN(c4ccc(NC5CCC(=O)NC5=O)cc4F)CC3)CC2)ccc1Nc1ncc(C(F)(F)F)c(N2CCC[C@](C)(O)C2)n1 (stereo partly drawn) | liver microsomes | 1 µM | scaled CLint | < 14 mL/min/kg
O=c1c2cc(F)c(Oc3ccc(OC(F)(F)F)cc3)cc2[nH]c2cc(Cl)cc(F)c12 | liver microsomes | 1 µM, pH 7.4 | microsomal CLint | 2.63 µL/min/mg
C[C@H](O)c1cnc(NS(=O)(=O)c2ccc(C(F)(F)F)c(Cl)c2)nc1 | hepatocytes | 1 µM | hepatocyte CLint | < 3 µL/min/10⁶ cells
N[C@H](COCC(=O)N1CCC[C@H](C(=O)NCc2nc(-c3ccc(C(F)(F)F)cc3)cs2)C1)c1ccccc1 | liver microsomes | 0.5 µM | microsomal CLint | 80 µL/min/mg
CC(C)(C)OC(=O)N1CCC(Oc2ccc3c(=O)c4c(F)cc(Cl)cc4[nH]c3c2)C1 (stereo not drawn) | liver microsomes | 1 µM, pH 7.4 | microsomal CLint | 17.3 µL/min/mg
COCC(=O)N1CCC[C@H](C(=O)NCc2nc(-c3ccccc3)cs2)C1 | liver microsomes | 0.5 µM | microsomal CLint | < 7 µL/min/mg
O=c1c2c([nH]c3cc(Oc4cccc(OC(F)(F)F)c4)ccc13)CCCC2 | liver microsomes | 1 µM, pH 7.4 | microsomal CLint | 1.66 µL/min/mg
